Activity calls are given as the source filed them. The calls are words filed in the database; no cut-off is given here.
How the values were obtained:
[1] = molecular target: DNA topoisomerase 2-alpha (Homo sapiens, UniProt P11388); test: Inhibition of purified human topoisomerase 2-mediated relaxation of supercoiled pBR322 DNA at 50 uM incubated for 30 mins by agarose gel electrophoresis
Procedure, shortened: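 Reactions contained 0.2 μg supercoiled pBR322 in 50 mM Tris-HCl pH 8.0, 150 mM NaCl, 10 mM MgCl2, 0.5 mM DTT, 30 μg/ml BSA, normally 2 mM ATP (1, 2 or 4 mM in ATP-competition runs). Started with 1 U human Topo II, 30 min at 37 °C, stopped with sarcosyl buffer, run on 1% agarose 1.5 h at 75 V, gel-stained and imaged under UV.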

[2] = molecular target: T1, DNA topoisomerase 1 (Homo sapiens) (UniProt P11387); test: Inhibition of recombinant human topoisomerase 1-mediated relaxation of supercoiled pBR322 DNA at 50 uM incubated for 30 mins by agarose gel electrophoresis
T1 sequence (whole entry): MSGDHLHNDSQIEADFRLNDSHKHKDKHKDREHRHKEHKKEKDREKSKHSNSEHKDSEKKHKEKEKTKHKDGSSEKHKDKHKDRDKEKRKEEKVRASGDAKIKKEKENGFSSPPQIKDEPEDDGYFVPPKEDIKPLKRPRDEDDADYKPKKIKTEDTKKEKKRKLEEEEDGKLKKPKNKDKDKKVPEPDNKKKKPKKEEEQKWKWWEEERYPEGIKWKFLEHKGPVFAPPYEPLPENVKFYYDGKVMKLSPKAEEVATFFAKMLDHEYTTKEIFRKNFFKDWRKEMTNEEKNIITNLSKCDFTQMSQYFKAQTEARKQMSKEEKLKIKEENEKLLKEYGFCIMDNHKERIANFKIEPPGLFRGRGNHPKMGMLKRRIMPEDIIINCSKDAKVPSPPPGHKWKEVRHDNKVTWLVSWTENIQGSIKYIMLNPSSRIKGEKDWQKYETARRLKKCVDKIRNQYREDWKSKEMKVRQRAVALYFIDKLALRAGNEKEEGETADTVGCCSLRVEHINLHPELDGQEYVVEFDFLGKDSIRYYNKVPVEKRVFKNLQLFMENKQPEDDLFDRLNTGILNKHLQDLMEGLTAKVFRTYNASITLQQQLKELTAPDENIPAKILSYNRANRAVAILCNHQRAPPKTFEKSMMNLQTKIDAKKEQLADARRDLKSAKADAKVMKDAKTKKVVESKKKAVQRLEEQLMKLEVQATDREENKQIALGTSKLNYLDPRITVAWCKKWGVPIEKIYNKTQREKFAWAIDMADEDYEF
Procedure, shortened: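 Supercoiled pBR322 relaxed by Topo I with compound, incubated 30 min at 37 °C, stopped with 1% SDS dye, run on 1% agarose 1 h at 90 V in TAE, stained and imaged under UV; camptothecin as reference.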

[3] = test system: HeLa; test: Antiproliferative activity against human HeLa cells after 48 hrs by MTT assay; assay type: functional, cell-based
Procedure, shortened: (§1)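 Cells seeded at 5000 per well and left overnight, then exposed to increasing concentrations (0-50 μM) for 48 h. […] HL-60/MX2 is a mitoxantrone-selected HL-60 derivative with reduced Topo IIα/β.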

[4] = Antiproliferative activity against human MDA-MB-201 cells after 48 hrs by MTT assay; assay type: functional, cell-based; procedure, shortened: as §1
[5] = test system: A549; test: Antiproliferative activity against human A549 cells after 48 hrs by MTT assay; assay type: functional, cell-based; details: A549, 48 h; procedure, shortened: as §1
[6] = test system: K562; test: Antiproliferative activity against human K562 cells after 48 hrs by MTT assay; assay type: functional, cell-based; details: K562, 48 h; procedure, shortened: as §1
[7] = test system: Raji; test: Antiproliferative activity against human Raji cells after 48 hrs by MTT assay; assay type: functional, cell-based; procedure, shortened: as §1
[8] = Antiproliferative activity against human HL60 cells after 48 hrs by MTT assay; assay type: functional, cell-based; details: HL-60, 48 h; procedure, shortened: as §1
[9] = Antiproliferative activity against human HL60/MX2 cells after 48 hrs by MTT assay; assay type: functional, cell-based; details: HL60/MX2, 48 h; procedure, shortened: as §1
[10] = test system: HEK293; test: Cytotoxicity against HEK293 cells after 48 hrs by MTT assay; assay type: cell-based; details: Homo sapiens, HEK293, 48 h
[11] = test system: HL-60; test: Resistance index, ratio of IC50 for human HL60/MX2 cells to IC50 for HL60 cells; assay type: functional
Procedure, shortened: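 Resistance index calculated as MTT-derived IC50 (48 h exposure, 0-50 μM, A570 readout) in HL-60/MX2 divided by IC50 in parental HL-60.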

DNA topoisomerase 2-alpha, sequence (P11388 whole entry): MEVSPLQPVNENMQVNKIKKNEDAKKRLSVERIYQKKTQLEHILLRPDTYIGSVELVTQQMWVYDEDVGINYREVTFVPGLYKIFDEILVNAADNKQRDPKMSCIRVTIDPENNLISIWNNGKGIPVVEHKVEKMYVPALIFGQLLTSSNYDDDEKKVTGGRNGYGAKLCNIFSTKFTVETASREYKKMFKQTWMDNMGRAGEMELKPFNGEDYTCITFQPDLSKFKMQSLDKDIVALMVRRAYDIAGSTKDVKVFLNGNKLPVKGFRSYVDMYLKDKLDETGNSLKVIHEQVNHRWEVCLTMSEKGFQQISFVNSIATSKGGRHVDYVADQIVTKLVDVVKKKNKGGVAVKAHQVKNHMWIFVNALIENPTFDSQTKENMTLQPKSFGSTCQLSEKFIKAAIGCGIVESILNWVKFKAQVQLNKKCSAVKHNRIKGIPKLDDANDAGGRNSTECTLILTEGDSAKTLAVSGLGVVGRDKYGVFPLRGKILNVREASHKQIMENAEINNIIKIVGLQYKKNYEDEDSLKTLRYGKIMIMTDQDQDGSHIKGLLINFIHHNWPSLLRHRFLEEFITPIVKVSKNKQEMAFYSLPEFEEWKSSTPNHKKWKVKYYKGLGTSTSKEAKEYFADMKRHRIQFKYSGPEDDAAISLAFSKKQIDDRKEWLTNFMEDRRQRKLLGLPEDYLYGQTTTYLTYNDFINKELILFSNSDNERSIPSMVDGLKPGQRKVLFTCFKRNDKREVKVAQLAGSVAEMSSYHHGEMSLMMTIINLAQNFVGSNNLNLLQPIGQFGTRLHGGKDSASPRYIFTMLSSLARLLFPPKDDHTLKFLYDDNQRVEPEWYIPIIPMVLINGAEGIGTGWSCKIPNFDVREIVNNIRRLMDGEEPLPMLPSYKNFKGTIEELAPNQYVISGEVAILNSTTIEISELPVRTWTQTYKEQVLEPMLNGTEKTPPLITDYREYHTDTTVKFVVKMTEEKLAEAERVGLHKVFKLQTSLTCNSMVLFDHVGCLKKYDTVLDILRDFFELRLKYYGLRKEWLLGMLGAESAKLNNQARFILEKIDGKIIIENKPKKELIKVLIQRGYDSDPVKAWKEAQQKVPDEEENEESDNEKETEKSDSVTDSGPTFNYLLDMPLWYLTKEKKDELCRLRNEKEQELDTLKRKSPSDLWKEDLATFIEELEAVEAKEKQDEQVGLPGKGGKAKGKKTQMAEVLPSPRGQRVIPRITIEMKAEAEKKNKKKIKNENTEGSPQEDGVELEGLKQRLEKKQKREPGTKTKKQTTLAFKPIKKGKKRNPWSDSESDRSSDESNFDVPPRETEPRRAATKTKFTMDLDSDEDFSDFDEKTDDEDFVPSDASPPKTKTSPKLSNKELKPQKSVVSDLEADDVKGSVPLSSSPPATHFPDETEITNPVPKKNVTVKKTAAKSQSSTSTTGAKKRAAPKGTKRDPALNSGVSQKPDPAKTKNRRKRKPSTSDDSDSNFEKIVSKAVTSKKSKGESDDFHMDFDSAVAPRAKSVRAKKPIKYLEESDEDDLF

| SMILES | inhibition [1] | inhibition [2] | IC50 [3] | IC50 [4] | IC50 [5] | IC50 [6] | IC50 [7] | IC50 [8] | IC50 [9] | IC50 [10] | Ratio IC50 [11] |
| --- | --- | --- | --- | --- | --- | --- | --- | --- | --- | --- | --- |
| CCCn1c(N)c(-c2nc3ccccc3[nH]2)c2nc(C#N)c(C#N)nc21 | inactive | inactive | > 50 µM | > 50 µM | 1.97 µM | > 50 µM | > 50 µM | 45.2 µM | > 50 µM | > 50 µM | – |
| CN(C)CCn1c(N)c(-c2nc3ccccc3n2C)c2nc(C#N)c(C#N)nc21 | inactive | – | > 50 µM | > 50 µM | > 50 µM | > 50 µM | 46.5 µM | > 50 µM | 4.68 µM | > 50 µM | – |
| CCCCn1c(N)c(-c2nc3ccccc3[nH]2)c2nc(C#N)c(C#N)nc21 | inactive | inactive | > 50 µM | > 50 µM | > 50 µM | > 50 µM | > 50 µM | > 50 µM | > 50 µM | > 50 µM | – |
| COc1ccc(CCn2c(N)c(-c3nc4ccccc4[nH]3)c3nc(C#N)c(C#N)nc32)cc1 | inactive | inactive | > 50 µM | > 50 µM | > 50 µM | > 50 µM | 2.78 µM | > 50 µM | > 50 µM | > 50 µM | – |
| CCN(CC)CCn1c(N)c(-c2nc3cc(Cl)ccc3[nH]2)c2nc(C#N)c(C#N)nc21 | inactive | – | > 50 µM | > 50 µM | > 50 µM | > 50 µM | 31.5 µM | > 50 µM | 9.29 µM | > 50 µM | – |
| CCN(CC)CCn1c(N)c(-c2nc3ccccc3n2C)c2nc(C#N)c(C#N)nc21 | inactive | – | > 50 µM | > 50 µM | > 50 µM | > 50 µM | 2.08 µM | 8.8 µM | 3.25 µM | 25.4 µM | 0.4 |
| CN(C)CCn1c(N)c(-c2nc3cc(Cl)ccc3[nH]2)c2nc(C#N)c(C#N)nc21 | inactive | – | > 50 µM | > 50 µM | > 50 µM | 11.3 µM | 11.8 µM | > 50 µM | > 50 µM | > 50 µM | – |
| CN(C)CCCCn1c(N)c(-c2nc3cc(Cl)ccc3[nH]2)c2nc(C#N)c(C#N)nc21 | Active | – | 3.12 µM | 3.28 µM | 12.1 µM | 1.93 µM | 0.95 µM | 1.48 µM | 0.58 µM | 4.73 µM | 0.4 |
| N#Cc1nc2c(-c3nc4ccccc4[nH]3)c(N)n(CCCO)c2nc1C#N | inactive | inactive | > 50 µM | > 50 µM | > 50 µM | > 50 µM | > 50 µM | > 50 µM | > 50 µM | > 50 µM | – |
| CN(C)CCCn1c(N)c(-c2nc3cc(Cl)ccc3[nH]2)c2nc(C#N)c(C#N)nc21 | Active | – | 16.5 µM | 28.1 µM | > 50 µM | 10.7 µM | 3.11 µM | 2.93 µM | 5.31 µM | 11.7 µM | 1.8 |
| CCN(CC)CCCn1c(N)c(-c2nc3cc(Cl)ccc3[nH]2)c2nc(C#N)c(C#N)nc21 | Active | – | 24.4 µM | 23.2 µM | > 50 µM | 4.83 µM | 1.62 µM | 3.47 µM | 2.46 µM | 8.42 µM | 0.7 |
| N#Cc1nc2c(-c3nc4ccccc4[nH]3)c(N)n(CCN3CCCC3)c2nc1C#N | inactive | inactive | > 50 µM | > 50 µM | > 50 µM | 6.48 µM | > 50 µM | 4.76 µM | > 50 µM | 18.3 µM | – |
